# In ChEMBL document CHEMBL1148787, “Novel substituted (pyridin-3-yl)phenyloxazolidinones: antibacterial agents with reduced activity against monoamine oxidase A and increased solubility” (J Med Chem, 2007):
# Legend:
# Staphylococcus aureus = experiment: Antibacterial activity against methicillin-susceptible Staphylococcus aureus AP601055; format: functional
# How it was run: (§1)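 CLSI broth microdilution, 64 to 0.06 µg/mL, 2% DMSO final. Media: S. aureus, Mueller Hinton broth; H. influenzae, MHB plus 0.5% yeast extract, 15 µg/mL hematin, 1.5 µg/mL NAD; S. pneumoniae, MHB plus 0.65% lysed horse blood. 35 °C, aerobic (S. aureus) or 5% CO2.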
# Streptococcus pneumoniae [1] = experiment: Antibacterial activity against penicillin-susceptible Streptococcus pneumoniae AP671401; format: functional; how it was run: as §1
# Streptococcus pneumoniae [2] = experiment: Antibacterial activity against linezolid-resistant Streptococcus pneumoniae; format: functional
# How it was run: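 Broth microdilution per CLSI guidelines. Compounds were dissolved in 100% DMSO and diluted to 2% DMSO (v/v), 64 to 0.06 µg/mL, in 2.2% (w/v) Mueller Hinton broth with 0.65% (v/v) lysed horse blood. Plates were incubated at 35 °C in 5% CO2 and read at 620 nm.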
# Haemophilus influenzae = experiment: Antibacterial activity against Haemophilus influenzae ATCC 51907; format: functional; how it was run: as §1
# [3] = Solubility by nephelometric analysis; format: physicochemical
# How it was run: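 Nephelometry after diluting compounds into the MAO-A assay mixture (100 mM potassium phosphate, pH 7.4).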
# [4] = molecular target: T1, Amine oxidase [flavin-containing] A (Homo sapiens, UniProt P21397); experiment: Inhibition of human liver MAOA expressed in yeast
# T1 sequence (P21397 whole entry): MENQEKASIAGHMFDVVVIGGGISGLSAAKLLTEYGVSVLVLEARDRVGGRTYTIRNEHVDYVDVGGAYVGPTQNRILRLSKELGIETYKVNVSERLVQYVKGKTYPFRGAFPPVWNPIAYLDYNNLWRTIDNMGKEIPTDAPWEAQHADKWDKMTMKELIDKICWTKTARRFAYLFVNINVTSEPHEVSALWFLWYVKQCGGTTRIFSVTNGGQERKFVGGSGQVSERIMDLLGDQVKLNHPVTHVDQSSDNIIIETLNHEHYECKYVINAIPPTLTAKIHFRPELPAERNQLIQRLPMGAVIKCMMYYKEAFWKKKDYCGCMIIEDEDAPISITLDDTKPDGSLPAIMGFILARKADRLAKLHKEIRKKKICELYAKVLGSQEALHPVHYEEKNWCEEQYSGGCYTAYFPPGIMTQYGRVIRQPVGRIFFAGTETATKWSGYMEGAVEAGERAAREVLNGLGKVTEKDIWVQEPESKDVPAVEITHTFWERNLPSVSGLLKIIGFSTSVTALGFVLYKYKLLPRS
# Homo sapiens = organism: Homo sapiens; experiment: Protein binding in human plasma; settings: read-out: PPB (converted)
# [5] = Half life in Wistar rat at 10 mg/kg, iv; format: ADME, organism-based; design: dose 10 mg/kg, route intravenous; settings: in vivo
# How it was run: (§2)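 Groups of three Wistar Han rats; bolus injection via cannulated jugular vein at 2 or 10 mg/kg. Serial 200 µL whole-blood samples at time intervals; plasma levels by LC-MS/MS; parameters by noncompartmental analysis.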
# [6] = Clearance in Wistar rat at 10 mg/kg, iv; format: ADME, organism-based; design: dose 10 mg/kg, route intravenous; settings: in vivo; how it was run: as §2
# [7] = Volume of distribution in Wistar rat at 10 mg/kg, iv; format: ADME, organism-based; design: dose 10 mg/kg, route intravenous; settings: in vivo, read-out: Vdss; how it was run: as §2
# [8] = AUC in Wistar rat at 10 mg/kg, iv; format: ADME, organism-based; design: dose 10 mg/kg, route intravenous; settings: plasma; how it was run: as §2
# Cytochrome P450 1A2 = molecular target: T2, Cytochrome P450 1A2 (Homo sapiens, UniProt P05177); experiment: Inhibition of human recombinant CYP1A2; format: ADME
# T2 sequence (P05177 whole entry): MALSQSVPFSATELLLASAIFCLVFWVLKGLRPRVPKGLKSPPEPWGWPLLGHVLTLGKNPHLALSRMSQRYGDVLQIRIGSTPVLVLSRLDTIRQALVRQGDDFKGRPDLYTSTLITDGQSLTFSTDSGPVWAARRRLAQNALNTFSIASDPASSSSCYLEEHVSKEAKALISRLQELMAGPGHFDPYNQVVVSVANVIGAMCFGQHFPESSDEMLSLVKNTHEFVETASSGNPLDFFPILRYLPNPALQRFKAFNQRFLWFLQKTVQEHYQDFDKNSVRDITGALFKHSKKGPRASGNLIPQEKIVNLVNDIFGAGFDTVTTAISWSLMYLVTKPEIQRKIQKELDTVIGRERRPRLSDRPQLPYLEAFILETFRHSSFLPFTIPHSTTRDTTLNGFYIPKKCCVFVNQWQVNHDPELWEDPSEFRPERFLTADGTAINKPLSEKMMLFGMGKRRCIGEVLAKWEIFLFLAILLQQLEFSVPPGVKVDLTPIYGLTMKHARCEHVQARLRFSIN
# How it was run: (§3)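 Recombinant human P450s, compound at 0.2-20 µM; fluorogenic substrates: 3-cyano-7-ethoxycoumarin (1A2), 7-methoxy-4-trifluoromethylcoumarin (2C9, 2C19), 7-methoxy-4-(aminomethyl)coumarin (2D6). Fluorescence detection; IC50 determined.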
# Cytochrome P450 2C9 = Cytochrome P450 2C9 (Homo sapiens, UniProt P11712); experiment: Inhibition of human recombinant CYP2C9; format: ADME; how it was run: as §3
# Cytochrome P450 2C9, sequence (P11712 whole entry): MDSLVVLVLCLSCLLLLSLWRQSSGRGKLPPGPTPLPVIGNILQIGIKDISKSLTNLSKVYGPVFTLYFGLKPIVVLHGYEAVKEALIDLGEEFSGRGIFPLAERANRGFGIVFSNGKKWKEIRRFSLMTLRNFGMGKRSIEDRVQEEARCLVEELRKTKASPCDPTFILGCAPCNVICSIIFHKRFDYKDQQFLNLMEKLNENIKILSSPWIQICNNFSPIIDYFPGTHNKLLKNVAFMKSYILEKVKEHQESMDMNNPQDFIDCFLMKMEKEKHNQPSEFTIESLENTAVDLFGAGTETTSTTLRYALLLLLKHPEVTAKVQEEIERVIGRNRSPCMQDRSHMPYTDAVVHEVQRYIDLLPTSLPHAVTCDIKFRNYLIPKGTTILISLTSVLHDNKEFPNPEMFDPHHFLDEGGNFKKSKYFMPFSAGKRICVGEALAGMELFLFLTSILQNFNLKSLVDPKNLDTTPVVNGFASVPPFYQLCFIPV
# Cytochrome P450 2C19 = Cytochrome P450 2C19 (Homo sapiens, UniProt P33261); experiment: Inhibition of human recombinant CYP2C19; format: ADME; how it was run: as §3
# Cytochrome P450 2C19, sequence (P33261 whole entry): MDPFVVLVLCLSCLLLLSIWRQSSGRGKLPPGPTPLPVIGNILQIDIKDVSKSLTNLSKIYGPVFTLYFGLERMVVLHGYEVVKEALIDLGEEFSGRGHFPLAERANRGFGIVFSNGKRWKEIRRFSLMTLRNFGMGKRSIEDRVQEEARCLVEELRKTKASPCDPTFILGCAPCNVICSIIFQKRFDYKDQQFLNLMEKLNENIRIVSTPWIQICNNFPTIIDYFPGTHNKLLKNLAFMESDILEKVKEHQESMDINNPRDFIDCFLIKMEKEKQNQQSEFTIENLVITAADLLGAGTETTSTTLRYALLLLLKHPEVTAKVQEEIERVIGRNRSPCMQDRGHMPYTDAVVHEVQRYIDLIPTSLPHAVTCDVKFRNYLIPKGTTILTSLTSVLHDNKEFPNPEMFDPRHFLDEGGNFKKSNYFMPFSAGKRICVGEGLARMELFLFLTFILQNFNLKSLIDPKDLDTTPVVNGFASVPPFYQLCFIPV
# Cytochrome P450 2D6 = Cytochrome P450 2D6 (Homo sapiens, UniProt P10635); experiment: Inhibition of human recombinant CYP2D6; format: ADME; how it was run: as §3
# Cytochrome P450 2D6, sequence (P10635 whole entry): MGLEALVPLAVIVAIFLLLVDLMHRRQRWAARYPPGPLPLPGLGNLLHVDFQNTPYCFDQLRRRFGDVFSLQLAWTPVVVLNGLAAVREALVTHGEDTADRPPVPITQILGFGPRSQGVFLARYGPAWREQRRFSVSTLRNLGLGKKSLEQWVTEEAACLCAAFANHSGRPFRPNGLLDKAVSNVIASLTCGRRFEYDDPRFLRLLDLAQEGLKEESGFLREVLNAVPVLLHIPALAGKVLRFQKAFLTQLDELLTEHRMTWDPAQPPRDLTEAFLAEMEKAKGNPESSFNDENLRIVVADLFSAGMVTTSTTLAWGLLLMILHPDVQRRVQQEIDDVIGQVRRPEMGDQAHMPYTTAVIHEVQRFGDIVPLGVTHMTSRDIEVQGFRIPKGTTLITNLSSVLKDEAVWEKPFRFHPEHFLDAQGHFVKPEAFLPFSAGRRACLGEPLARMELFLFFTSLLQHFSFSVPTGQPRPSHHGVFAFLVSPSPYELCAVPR
# Cytochrome P450 3A4 = Cytochrome P450 3A4 (Homo sapiens, UniProt P08684); experiment: Inhibition of human recombinant CYP3A4; format: ADME
# Cytochrome P450 3A4, sequence (P08684 whole entry): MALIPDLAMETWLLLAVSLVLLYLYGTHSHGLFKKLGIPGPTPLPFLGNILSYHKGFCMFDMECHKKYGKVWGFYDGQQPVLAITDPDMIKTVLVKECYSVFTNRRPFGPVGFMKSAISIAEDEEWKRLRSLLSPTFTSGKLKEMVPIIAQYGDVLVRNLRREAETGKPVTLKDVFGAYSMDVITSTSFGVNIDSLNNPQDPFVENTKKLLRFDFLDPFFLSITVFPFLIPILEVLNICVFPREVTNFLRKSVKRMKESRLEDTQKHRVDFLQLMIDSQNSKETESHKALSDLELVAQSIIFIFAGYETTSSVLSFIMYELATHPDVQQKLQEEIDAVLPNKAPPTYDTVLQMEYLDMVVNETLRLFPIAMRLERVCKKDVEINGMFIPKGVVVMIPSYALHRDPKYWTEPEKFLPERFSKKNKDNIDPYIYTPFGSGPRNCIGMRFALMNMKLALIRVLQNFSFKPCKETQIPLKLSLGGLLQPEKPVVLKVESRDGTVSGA
SMILES,MIC (Staphylococcus aureus),MIC (Streptococcus pneumoniae [1]),MIC (Streptococcus pneumoniae [2]),MIC (Haemophilus influenzae),solubility kinetic [3],Ki [4],fraction unbound (Homo sapiens),half-life [5],clearance [6],Vd [7],AUC [8],IC50 (Cytochrome P450 1A2),IC50 (Cytochrome P450 2C9),IC50 (Cytochrome P450 2C19),IC50 (Cytochrome P450 2D6),IC50 (Cytochrome P450 3A4)
CN1CCN(CCCC(=O)c2ccc(-c3ccc(N4C[C@H](Cn5ccnn5)OC4=O)cc3F)cn2)CC1,1 µg/mL,< 0.06 µg/mL,0.5 µg/mL,8 µg/mL,> 400 µM,10.5 µM,0.5,–,–,–,–,–,–,–,–,–
O=C(CCCN1CCOCC1)c1ccc(-c2ccc(N3C[C@H](Cn4ccnn4)OC3=O)cc2F)cn1,0.5 µg/mL,0.13 µg/mL,0.5 µg/mL,4 µg/mL,100 µM,–,0.35,–,–,–,–,–,–,–,–,–
O=C(CC1CCNCC1)c1ccc(-c2ccc(N3C[C@H](Cn4ccnn4)OC3=O)cc2F)cn1,1 µg/mL,0.13 µg/mL,0.5 µg/mL,8 µg/mL,> 400 µM,28 µM,–,2.4 h,196 mL/min/kg,15 L/kg,800 ng·h/mL,–,–,–,–,–
Cc1cn(CC(=O)c2ccc(-c3ccc(N4C[C@H](Cn5ccnn5)OC4=O)cc3F)cn2)cn1,0.5 µg/mL,< 0.06 µg/mL,0.5 µg/mL,2 µg/mL,12.5 µM,> 5.6 µM,0.31,–,> 100 mL/min/kg,–,–,> 20 µM,> 20 µM,> 20 µM,> 20 µM,> 20 µM
O=C(c1ccc(-c2ccc(N3C[C@H](Cn4ccnn4)OC3=O)cc2F)cn1)C1CCNCC1,0.5 µg/mL,0.13 µg/mL,0.5 µg/mL,4 µg/mL,100 µM,> 44 µM,–,2.4 h,38 mL/min/kg,3.8 L/kg,4000 ng·h/mL,–,–,–,–,–
CN1CCN(CCCC(O)c2ccc(-c3ccc(N4C[C@H](Cn5ccnn5)OC4=O)cc3F)cn2)CC1 (some centres not stated),2 µg/mL,0.25 µg/mL,1 µg/mL,8 µg/mL,> 400 µM,41 µM,–,–,–,–,–,–,–,–,–,–
O=C1O[C@@H](Cn2ccnn2)CN1c1ccc(-c2ccc(C(O)CN3CCOCC3)nc2)c(F)c1 (some centres not stated),1 µg/mL,0.25 µg/mL,2 µg/mL,4 µg/mL,> 400 µM,–,0.67,–,–,–,–,–,–,–,–,–
CC(C)C(O)c1ccc(-c2ccc(N3C[C@H](Cn4ccnn4)OC3=O)cc2F)cn1 (some centres not stated),0.5 µg/mL,0.25 µg/mL,2 µg/mL,16 µg/mL,> 400 µM,11.3 µM,–,–,–,–,–,–,–,–,–,–
O=C1O[C@@H](Cn2ccnn2)CN1c1ccc(-c2cccnc2)c(F)c1,0.25 µg/mL,< 0.06 µg/mL,1 µg/mL,2 µg/mL,12.5 µM,< 0.3 µM,–,–,–,–,–,> 20 µM,> 20 µM,> 20 µM,6.6 µM,6.8 µM
O=C1O[C@@H](Cn2ccnn2)CN1c1ccc(-c2ccc(CO)nc2)c(F)c1,0.25 µg/mL,0.13 µg/mL,1 µg/mL,1 µg/mL,100 µM,–,–,–,–,–,–,> 20 µM,> 20 µM,> 20 µM,> 20 µM,> 20 µM
C[C@@H](O)c1ccc(-c2ccc(N3C[C@H](Cn4ccnn4)OC3=O)cc2F)cn1,0.25 µg/mL,< 0.06 µg/mL,1 µg/mL,2 µg/mL,> 400 µM,4.3 µM,–,–,–,–,–,–,–,–,–,–
O=C1O[C@@H](Cn2ccnn2)CN1c1ccc(-c2ccc(C(O)C3CNC3)nc2)c(F)c1 (some centres not stated),64 µg/mL,16 µg/mL,> 64 µg/mL,64 µg/mL,> 400 µM,58 µM,–,–,–,–,–,–,–,–,–,–
